Assay results reported in ChEMBL document CHEMBL1144397, “Structure-based design: synthesis and biological evaluation of a series of novel cycloamide-derived HIV-1 protease inhibitors” (J Med Chem, 2005).

Columns and labels:
[1] = target: Human immunodeficiency virus type 1 protease (Human immunodeficiency virus 1, UniProt Q72874); assay: Inhibitory activity against human immunodeficiency virus 1 protease
[2] = tested on: MT2; assay: (§1) Compound tested for the inhibition of HIV-induced cytopathogenicity in MT-2 cells; type: functional, cell-based; conditions: Homo sapiens
Method in brief: (§2)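 MT-2 cells (2 × 10^3/well) infected with 100 TCID50s of HIV-1LAI in presence of various agent concentrations; 37 °C for 7 days. Viability read by MTT (7.5 mg/mL in PBS), 2 h at 37 °C, formazan dissolved in acidified 2-propanol with 4% Triton X-100, OD 570 nm. IC50/IC75 from inhibition of cytopathogenicity; duplicate assays, mean of two or three.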

[3] = tested on: MT2; assay: as §1; type: functional; conditions: Homo sapiens; method in brief: as §2

| Compound | Ki [1] | IC50 [2] | IC75 [3] |
| --- | --- | --- | --- |
| COc1ccc(S(=O)(=O)N(CC(C)C)CC(O)C2CCCCCCCCOc3c(O)cccc3C(=O)N2)cc1 (configuration not stated) | 0.7 nM | 300 nM | 740 nM |
| CCCCCCCC(NC(=O)c1cccc(O)c1O)C(O)CN(CC(C)C)S(=O)(=O)c1ccc(OC)cc1 (configuration not stated) | 270 nM |  |  |
| C=CCCCCC(NC(=O)c1cccc(O)c1OCCC=C)C(O)CN(CC(C)C)S(=O)(=O)c1ccc(OC)cc1 (configuration not stated) | 2 nM | > 1000 nM | > 1000 nM |
| CC(C)CN(C[C@@H](O)[C@H](Cc1ccccc1)NC(=O)O[C@H]1CCOC1)S(=O)(=O)c1ccc(N)cc1 |  | 28 nM | 79 nM |
| C=CCCCCC(NC(=O)c1cccc(O)c1OCCC=C)C(O)CN(CC(C)C)S(=O)(=O)c1ccc2c(c1)OCO2 (configuration not stated) | 20 nM |  |  |
| CC(C)(C)NC(=O)[C@@H]1C[C@@H]2CCCC[C@@H]2CN1C[C@@H](O)[C@H](Cc1ccccc1)NC(=O)[C@H](CC(N)=O)NC(=O)c1ccc2ccccc2n1 |  | 12 nM | 47 nM |
| COc1ccc(S(=O)(=O)N(CC(C)C)CC(O)C2CCCCCCCCCOc3c(O)cccc3C(=O)N2)cc1 (configuration not stated) | 2 nM | 560 nM | > 1000 nM |
| CC(C)CN(CC(O)C1CCCCCCCCOc2c(O)cccc2C(=O)N1)S(=O)(=O)c1ccc2c(c1)OCO2 (configuration not stated) | 3 nM | > 1000 nM | > 1000 nM |
| COc1ccc(S(=O)(=O)N(CC(C)C)CC(O)C2CCCCCCCOc3c(O)cccc3C(=O)N2)cc1 (configuration not stated) | 1 nM |  |  |
| C=CCCCCC(NC(=O)c1cccc(O)c1OCCCC=C)C(O)CN(CC(C)C)S(=O)(=O)c1ccc(OC)cc1 (configuration not stated) | 9 nM |  |  |
| COc1ccc(S(=O)(=O)N(CC(C)C)CC(O)C2CCCC/C=C\COc3c(O)cccc3C(=O)N2)cc1 (configuration not stated) | 2 nM |  |  |
| C=CCCCCC(NC(=O)c1cccc(O)c1OCC=C)C(O)CN(CC(C)C)S(=O)(=O)c1ccc(OC)cc1 (configuration not stated) | 12 nM |  |  |
